Data taken from ChEMBL document CHEMBL1155262, “A new class of anticonvulsants possessing 6 Hz activity: 3,4-dialkyloxy thiophene bishydrazones” (Eur J Med Chem, 2009).
Active and inactive are the calls of the source. The calls are words filed in the database; no cut-off is given here.

What was measured:
Mus musculus [1] = experiment: Anticonvulsant activity in mouse CF1 albino assessed as inhibition of minimal electric shock-induced seizure at 50 mg/kg, ip after 4 hrs; assay type: functional, organism-based; set-up: dose 50 mg/kg
Outline: (§1)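 6 Hz psychomotor seizure model in male CF-1 albino mice dosed i.p. Four mice per time point (0.25, 0.5, 1, 2, 4 h) received corneal-electrode current of 32 mA for 3 s. Untreated mice show a minimal clonic phase followed by stereotyped automatistic behaviour. Results given as number protected out of 4.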

Mus musculus [2] = experiment: Anticonvulsant activity in mouse CF1 albino assessed as inhibition of minimal electric shock-induced seizure at 50 mg/kg, ip after 1 hr; assay type: functional, organism-based; set-up: dose 50 mg/kg; outline: as §1
Mus musculus [3] = experiment: Anticonvulsant activity in mouse CF1 albino assessed as inhibition of minimal electric shock-induced seizure at 50 mg/kg, ip after 0.5 hrs; assay type: functional, organism-based; set-up: dose 50 mg/kg; outline: as §1
Mus musculus [4] = experiment: Anticonvulsant activity in mouse CF1 albino assessed as inhibition of minimal electric shock-induced seizure at 50 mg/kg, ip after 2 hrs; assay type: functional, organism-based; set-up: dose 50 mg/kg; outline: as §1
Mus musculus [5] = experiment: Anticonvulsant activity in mouse CF1 albino assessed as inhibition of minimal electric shock-induced seizure at 50 mg/kg, ip after 0.25 hrs; assay type: functional, organism-based; set-up: dose 50 mg/kg; outline: as §1
Mus musculus [6] = experiment: Anticonvulsant activity in mouse CF1 albino assessed as inhibition of minimal electric shock-induced seizure at 100 mg/kg, ip after 2 hrs; assay type: functional, organism-based; set-up: dose 100 mg/kg; outline: as §1
Mus musculus [7] = experiment: Anticonvulsant activity in mouse CF1 albino assessed as inhibition of maximal electric shock-induced seizure at 300 mg/kg, ip after 0.5 hrs; assay type: functional, organism-based; set-up: dose 300 mg/kg
Outline: (§2)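 Male CF-1 albino mice (18–25 g); compound suspended in 0.5% methyl cellulose/water or PEG 200, given i.p. at 30, 100 and 300 mg/kg (0.01 mL/g). Tested 0.5 or 4 h after dosing. Protection = abolition of hind limb tonic extensor component of MES seizure.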

Mus musculus [8] = experiment: Anticonvulsant activity in mouse CF1 albino assessed as inhibition of subcutaneous metrazole-induced seizure at 300 mg/kg, ip after 4 hrs; assay type: functional, organism-based; set-up: dose 300 mg/kg
Mus musculus [9] = experiment: Anticonvulsant activity in mouse CF1 albino assessed as inhibition of minimal electric shock-induced seizure at 100 mg/kg, ip after 1 hr; assay type: functional, organism-based; set-up: dose 100 mg/kg; outline: as §1
Mus musculus [10] = experiment: Anticonvulsant activity in mouse CF1 albino assessed as inhibition of subcutaneous metrazole-induced seizure at 300 mg/kg, ip after 0.5 hrs; assay type: functional, organism-based; set-up: dose 300 mg/kg
Mus musculus [11] = experiment: Neurotoxicity against ip dosed mouse CF1 albino assessed as minimal motor impairment after 4 hrs by rotord test; assay type: toxicity, organism-based; conditions: in vivo
Outline: (§3)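 Rotorod minimal motor impairment in male CF-1 albino mice (18–25 g) after i.p. dosing at 30, 100 or 300 mg/kg in 0.5% methyl cellulose/water or PEG 200. Mice placed on a rod rotating at 6 rpm at 0.5 or 4 h. Value is minimum dose causing impairment in at least one mouse.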

Mus musculus [12] = experiment: Anticonvulsant activity in mouse CF1 albino assessed as inhibition of minimal electric shock-induced seizure at 100 mg/kg, ip after 4 hrs; assay type: functional, organism-based; set-up: dose 100 mg/kg; outline: as §1
Mus musculus [13] = experiment: Neurotoxicity against ip dosed mouse CF1 albino assessed as minimal motor impairment after 0.5 hrs by rotord test; assay type: toxicity, organism-based; conditions: in vivo; outline: as §3
Mus musculus [14] = experiment: Anticonvulsant activity in ip dosed mouse CF1 albino assessed as inhibition of maximal electric shock-induced seizure after 4 hrs; assay type: functional; outline: as §2
Mus musculus [15] = experiment: Anticonvulsant activity in mouse CF1 albino assessed as inhibition of maximal electric shock-induced seizure at 300 mg/kg, ip after 4 hrs; assay type: functional, organism-based; set-up: dose 300 mg/kg; outline: as §2
Mus musculus [16] = experiment: Anticonvulsant activity in mouse CF1 albino assessed as inhibition of minimal electric shock-induced seizure at 100 mg/kg, ip after 0.5 hrs; assay type: functional, organism-based; set-up: dose 100 mg/kg; outline: as §1
Mus musculus [17] = experiment: Neurotoxicity against mouse CF1 albino assessed as minimal motor impairment at 300 mg/kg, ip after 0.5 hrs by rotord test; assay type: toxicity, organism-based; set-up: dose 300 mg/kg, route intraperitoneal; conditions: in vivo; outline: as §3
Mus musculus [18] = experiment: Neurotoxicity against mouse CF1 albino assessed as minimal motor impairment at 300 mg/kg, ip after 4 hrs by rotord test; assay type: toxicity, organism-based; set-up: dose 300 mg/kg, route intraperitoneal; conditions: in vivo; outline: as §3
Mus musculus [19] = experiment: Anticonvulsant activity in ip dosed mouse CF1 albino assessed as inhibition of subcutaneous metrazole-induced seizure after 4 hrs; assay type: functional
Mus musculus [20] = experiment: Anticonvulsant activity in mouse CF1 albino assessed as inhibition of minimal electric shock-induced seizure at 100 mg/kg, ip after 0.25 hrs; assay type: functional, organism-based; set-up: dose 100 mg/kg; outline: as §1
Mus musculus [21] = experiment: Anticonvulsant activity in ip dosed mouse CF1 albino assessed as inhibition of subcutaneous metrazole-induced seizure after 0.5 hrs; assay type: functional
Mus musculus [22] = experiment: Anticonvulsant activity in mouse CF1 albino assessed as inhibition of minimal electric shock-induced seizure at 30 mg/kg, ip after 0.5 hrs; assay type: functional, organism-based; set-up: dose 30 mg/kg; outline: as §1
Mus musculus [23] = experiment: Anticonvulsant activity in ip dosed mouse CF1 albino assessed as inhibition of maximal electric shock-induced seizure after 0.5 hrs; assay type: functional; outline: as §2
Mus musculus [24] = experiment: Anticonvulsant activity in mouse CF1 albino assessed as inhibition of minimal electric shock-induced seizure at 30 mg/kg, ip after 2 hrs; assay type: functional, organism-based; set-up: dose 30 mg/kg; outline: as §1
Mus musculus [25] = experiment: Anticonvulsant activity in mouse CF1 albino assessed as inhibition of minimal electric shock-induced seizure at 30 mg/kg, ip after 0.25 hrs; assay type: functional, organism-based; set-up: dose 30 mg/kg; outline: as §1
Mus musculus [26] = experiment: Anticonvulsant activity in mouse CF1 albino assessed as inhibition of minimal electric shock-induced seizure at 30 mg/kg, ip after 1 hr; assay type: functional, organism-based; set-up: dose 30 mg/kg; outline: as §1
Mus musculus [27] = experiment: Anticonvulsant activity in mouse CF1 albino assessed as inhibition of minimal electric shock-induced seizure at 30 mg/kg, ip after 4 hrs; assay type: functional, organism-based; set-up: dose 30 mg/kg; outline: as §1

Structure (SMILES) | Activity (Mus musculus [7]) | Activity (Mus musculus [8]) | Activity (Mus musculus [10]) | Activity (Mus musculus [13]) [mg/kg] | Activity (Mus musculus [15]) | Activity (Mus musculus [18]) | also measured
CCCCCCCOc1c(C(=O)N/N=C/c2ccc3c(c2)c2ccccc2n3CC)sc(C(=O)N/N=C/c2ccc3c(c2)c2ccccc2n3CC)c1OCCCCCCC |  |  |  |  |  |  | Activity (Mus musculus [1]): inactive; Activity (Mus musculus [2]): inactive; Activity (Mus musculus [3]): inactive; Activity (Mus musculus [4]): inactive; Activity (Mus musculus [5]): inactive
CCCOc1c(C(=O)N/N=C2/C(=O)Nc3ccccc32)sc(C(=O)N/N=C2/C(=O)Nc3ccccc32)c1OCCC | inactive | inactive | inactive | 100 |  |  | Activity (Mus musculus [6]): inactive; Activity (Mus musculus [9]): inactive; Activity (Mus musculus [11]): 300 mg/kg; Activity (Mus musculus [12]): inactive; Activity (Mus musculus [14]): 300 mg/kg
CCCOc1c(C(=O)N/N=C/c2ccc(N(C)C)cc2)sc(C(=O)N/N=C/c2ccc(N(C)C)cc2)c1OCCC | inactive | inactive | inactive | 100 | inactive |  | Activity (Mus musculus [11]): 300 mg/kg
CCCOc1c(C(=O)N/N=C(/C)c2ccc(Br)s2)sc(C(=O)N/N=C(/C)c2ccc(Br)s2)c1OCCC |  |  |  |  |  |  | Activity (Mus musculus [16]): inactive
CCCCCCCOc1c(C(=O)NN)sc(C(=O)NN)c1OCCCCCCC | inactive | inactive | inactive |  |  | Not Active | Activity (Mus musculus [17]): Not Active; Activity (Mus musculus [14]): 100 mg/kg
CCCOc1c(C(=O)N/N=C/c2ccccc2OC)sc(C(=O)N/N=C/c2ccccc2OC)c1OCCC | inactive | inactive | inactive | 100 | inactive | Not Active | 
CCCOc1c(C(=O)N/N=C(/C)c2cc(Cl)sc2Cl)sc(C(=O)N/N=C(/C)c2cc(Cl)sc2Cl)c1OCCC | inactive |  | inactive | 300 | inactive | Not Active | Activity (Mus musculus [19]): 300 mg/kg
CCCOc1c(C(=O)N/N=C/c2cccnc2N)sc(C(=O)N/N=C/c2cccnc2N)c1OCCC |  |  |  |  |  |  | Activity (Mus musculus [6]): inactive; Activity (Mus musculus [16]): inactive; Activity (Mus musculus [9]): inactive; Activity (Mus musculus [12]): inactive
CCCOc1c(C(=O)N/N=C/c2ccc([N+](=O)[O-])cc2)sc(C(=O)N/N=C/c2ccc([N+](=O)[O-])cc2)c1OCCC | inactive | inactive | inactive | 100 | inactive | Not Active | 
CCCOc1c(C(=O)N/N=C(/C)c2ccsc2Br)sc(C(=O)N/N=C(/C)c2ccsc2Br)c1OCCC |  |  |  |  |  |  | Activity (Mus musculus [6]): inactive; Activity (Mus musculus [20]): inactive; Activity (Mus musculus [12]): inactive
CCCOc1c(C(=O)N/N=C/c2ccc(C(=O)O)cc2)sc(C(=O)N/N=C/c2ccc(C(=O)O)cc2)c1OCCC | inactive | inactive | inactive | 100 | inactive | Not Active | 
CCCOc1c(C(=O)NN)sc(C(=O)NN)c1OCCC | inactive | inactive | inactive | 100 | inactive | Not Active | 
CCCOc1c(C(=O)N/N=C/c2ccccc2O)sc(C(=O)N/N=C/c2ccccc2O)c1OCCC | inactive |  | inactive |  | inactive | Not Active | Activity (Mus musculus [6]): inactive; Activity (Mus musculus [19]): 300 mg/kg; Activity (Mus musculus [20]): inactive; Activity (Mus musculus [17]): Not Active; Activity (Mus musculus [12]): inactive
O=C(N/N=C/c1ccc2c(c1)Cc1ccccc1-2)c1sc(C(=O)N/N=C/c2ccc3c(c2)Cc2ccccc2-3)c2c1OCCO2 | inactive | inactive |  |  | inactive | Not Active | Activity (Mus musculus [17]): Not Active; Activity (Mus musculus [21]): 300 mg/kg
O=C(N/N=C/c1ccccc1)c1sc(C(=O)N/N=C/c2ccccc2)c(OCc2ccccc2)c1OCc1ccccc1 |  |  | inactive |  | inactive | Not Active | Activity (Mus musculus [22]): inactive; Activity (Mus musculus [19]): 300 mg/kg; Activity (Mus musculus [23]): 300 mg/kg; Activity (Mus musculus [24]): inactive; Activity (Mus musculus [17]): Not Active; Activity (Mus musculus [25]): inactive; Activity (Mus musculus [26]): inactive
CCCOc1c(C(=O)N/N=C/c2cc([N+](=O)[O-])ccc2Br)sc(C(=O)N/N=C/c2cc([N+](=O)[O-])ccc2Br)c1OCCC | inactive | inactive | inactive | 300 | inactive | Not Active | 
CCCCCCCOc1c(C(=O)N/N=C/c2cc(OC)c(OC)c(OC)c2)sc(C(=O)N/N=C/c2cc(OC)c(OC)c(OC)c2)c1OCCCCCCC |  |  |  |  |  |  | Activity (Mus musculus [20]): inactive
CCCCCCCOc1c(C(=O)N/N=C2/C(=O)Nc3ccccc32)sc(C(=O)N/N=C2/C(=O)Nc3ccccc32)c1OCCCCCCC |  |  |  |  |  |  | Activity (Mus musculus [20]): inactive; Activity (Mus musculus [9]): inactive
CCCCCCCOc1c(C(=O)N/N=C(\C)c2cccs2)sc(C(=O)N/N=C(\C)c2cccs2)c1OCCCCCCC |  |  |  |  |  |  | Activity (Mus musculus [22]): inactive; Activity (Mus musculus [27]): inactive; Activity (Mus musculus [24]): inactive; Activity (Mus musculus [9]): inactive; Activity (Mus musculus [25]): inactive; Activity (Mus musculus [26]): inactive
CCCOc1c(C(=O)N/N=C(/C)c2ccsc2)sc(C(=O)N/N=C(/C)c2ccsc2)c1OCCC |  |  |  |  |  |  | Activity (Mus musculus [20]): inactive; Activity (Mus musculus [12]): inactive
C/C(=N\NC(=O)c1sc(C(=O)N/N=C(\C)c2cccs2)c(OCc2ccccc2)c1OCc1ccccc1)c1cccs1 | inactive | inactive | inactive |  |  | Not Active | Activity (Mus musculus [17]): Not Active; Activity (Mus musculus [14]): 300 mg/kg
COc1cc(/C=N/NC(=O)c2sc(C(=O)N/N=C/c3cc(OC)c(OC)c(OC)c3)c3c2OCCO3)cc(OC)c1OC | inactive | inactive | inactive | 300 | inactive | Not Active | 
CCCCCCCOc1c(C(=O)N/N=C/c2ccccc2)sc(C(=O)N/N=C/c2ccccc2)c1OCCCCCCC | inactive | inactive |  |  | inactive | Not Active | Activity (Mus musculus [1]): inactive; Activity (Mus musculus [2]): inactive; Activity (Mus musculus [3]): inactive; Activity (Mus musculus [17]): Not Active; Activity (Mus musculus [4]): inactive; Activity (Mus musculus [12]): inactive; Activity (Mus musculus [5]): inactive; Activity (Mus musculus [21]): 300 mg/kg
O=C(N/N=C/c1ccc([N+](=O)[O-])cc1)c1sc(C(=O)N/N=C/c2ccc([N+](=O)[O-])cc2)c(OCc2ccccc2)c1OCc1ccccc1 | inactive | inactive | inactive | 100 | inactive | Not Active | 
